EBNA-1 inhibitor: blocks EBNA-1 binding to DNA; 300,000 tested, 0.34% active; EBNA-1 DNA binding, fluorescence polarization; inhibition, % at 14.8 µM; in the data active = inhibition above about 28%
A1 inh: inhibitors of the anti-apoptotic protein A1, read as caspase activation. MEF A1-2A-BIM cells, Caspase-Glo 3/7 luminescence, 3 h; percent of clofoctol response, vehicle zero. caspase activation, % (no concentration beside the values). 330,000 tested, 0.066% active. AID 2462;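 active = over half of replicate activation scores above 10%, or exactly half above 10 with the replicate mean above 10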
HNF4A DNA FP: change in binding of human HNF4 alpha to DNA; HNF4a-FITC DNA binding, fluorescence polarization, 1 h; activity change, % at 10 µM; 360,000 tested, 0.3% active; in the data active = activity change above about 30%, passing the limit was not always enough
ZTA counter: counter-screen for EBNA-1 inhibitors: inhibitors of Epstein-Barr virus ZTA | P03206 | ZTA-DNA binding, fluorescence polarization | inhibition, % at 11 µM | 320,000 tested, 0.15% active; in the data active = inhibition above about 33%
CSN inh: CSN deneddylation inhibition; AID 651999; Purified CSN, SCF-Nedd8-OG deneddylation, fluorescence polarization; inhibition, % at 12.5 µM; Q92905; 360,000 tested, 0.38% active;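 active = pattern-corrected inhibition above about 35%, with an unprinted fluorescence ratio check between 0.5 and 1.5, limit read from the data, passing the limit was not always enough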;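 also: 0% = enzyme with substrate and 100% = substrate without enzyme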
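Assay system: HEK293T-derived human Csn5 enzyme; quantity: 0.24 nM enzyme; medium: Tris/NaCl/DTT buffer, pH 7.5; also added: substrate SCFSkp2-Nedd8OG, 10 nM; doses: 12.5 µM compound; schedule: 90 min reaction at room temperature; signal: FP; read-out: % inhibition of substrate cleavage by Csn5; benchmarks: substrate-only high control, full reaction low control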
LANA-H2A inh: blocks KSHV LANA binding to histone H2A/H2B. inhibition, % (no concentration beside the values). AID 2629. Q9QR71. cell-free LANA-H2A/H2B peptide, fluorescence polarization. 320,000 tested, 0.6% active; in the data active = inhibition mostly above about 10%, no sharp cut-off; inactive = mostly below about 6.7%
Target sequence (Q9QR71 whole entry, looked up): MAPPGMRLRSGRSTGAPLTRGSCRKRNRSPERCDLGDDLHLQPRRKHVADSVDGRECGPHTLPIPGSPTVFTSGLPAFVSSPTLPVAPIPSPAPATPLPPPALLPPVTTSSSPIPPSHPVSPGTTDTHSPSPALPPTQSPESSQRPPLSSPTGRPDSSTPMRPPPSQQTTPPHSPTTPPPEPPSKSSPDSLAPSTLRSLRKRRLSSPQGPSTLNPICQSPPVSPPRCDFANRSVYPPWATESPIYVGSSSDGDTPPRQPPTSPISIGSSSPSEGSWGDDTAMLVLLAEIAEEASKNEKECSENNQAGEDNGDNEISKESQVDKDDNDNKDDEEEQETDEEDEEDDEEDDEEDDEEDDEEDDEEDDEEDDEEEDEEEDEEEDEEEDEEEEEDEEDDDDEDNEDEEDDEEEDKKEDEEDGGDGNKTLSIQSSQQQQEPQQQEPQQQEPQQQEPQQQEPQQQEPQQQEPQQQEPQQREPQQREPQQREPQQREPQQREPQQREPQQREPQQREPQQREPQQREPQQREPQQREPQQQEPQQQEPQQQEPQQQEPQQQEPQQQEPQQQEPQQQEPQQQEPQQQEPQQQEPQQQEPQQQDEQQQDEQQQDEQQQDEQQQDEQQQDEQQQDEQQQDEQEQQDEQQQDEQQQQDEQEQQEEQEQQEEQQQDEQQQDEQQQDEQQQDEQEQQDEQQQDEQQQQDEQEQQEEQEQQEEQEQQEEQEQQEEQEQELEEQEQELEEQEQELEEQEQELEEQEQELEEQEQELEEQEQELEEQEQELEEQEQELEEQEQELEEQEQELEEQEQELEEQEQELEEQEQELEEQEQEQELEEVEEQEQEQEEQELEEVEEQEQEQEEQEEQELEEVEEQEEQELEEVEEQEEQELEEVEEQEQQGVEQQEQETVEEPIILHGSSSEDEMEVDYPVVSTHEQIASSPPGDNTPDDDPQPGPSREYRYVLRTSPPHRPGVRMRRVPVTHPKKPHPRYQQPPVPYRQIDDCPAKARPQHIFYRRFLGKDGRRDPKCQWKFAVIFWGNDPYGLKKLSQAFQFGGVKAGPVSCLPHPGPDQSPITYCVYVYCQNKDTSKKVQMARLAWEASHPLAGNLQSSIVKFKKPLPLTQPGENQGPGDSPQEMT
ZTA inh confirm: confirmation of Epstein-Barr virus ZTA DNA binding inhibitors | Zta-ZRE DNA binding, fluorescence polarization | 320 tested, 30% active | inhibition, % at 11.1 µM | shares compounds with ZTA counter;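 active = mean inhibition across triplicate runs above the hit threshold derived for the original primary screen, cut at about 33% in these data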;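 also: 0% = Zta with DMSO and 100% = wells lacking Zta protein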
EBNA-1 counter: counter-screen for ZTA inhibitors: EBNA-1 DNA binding inhibition | shares compounds with ZTA counter | fluorescence polarization | inhibition, % at 14.8 µM | 320 tested, under 10 active
CSN5 deneddyl: validation of inhibitors of human CSN-mediated cullin deneddylation | shares compounds with CSN inh | Csn5 deneddylation of SCF-Nedd8OG, fluorescence polarization, 90 min | inhibition, % at 16.6 µM | 540 tested, 62% active | AID 720654; in the data active = inhibition above about 50%;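 also: 0% = DMSO with enzyme and 100% = no enzyme wells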
MMP-2 counter: MMP-2 (human) inhibition, counter-screen for CSN hits. shares compounds with CSN inh. recombinant MMP-2, FRET substrate fluorescence, 60 min. inhibition, % at 16.6 µM. 540 tested, 33% active;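 active = corrected plate-normalized z-score of 5 or more, or -5 or less, or inhibition of 15% or more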;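 also: plate controls were DMSO wells with enzyme for no effect and buffer wells lacking MMP-2 for full effect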
Thrombin counter: thrombin (bovine) inhibition, counter-screen for CSN hits; shares compounds with CSN inh; bovine thrombin cleavage of Ub4-pepOG, fluorescence polarization; inhibition, % at 16.6 µM; 540 tested, 49% active; AID 720656;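 active = inhibition at or above a set limit, with a fluorescence interference ratio between 0.5 and a set maximum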
HNF4a DNA conf: change in binding of human HNF4 alpha to DNA, retest | activity change, % at 12.5 µM | HNF4A-FITC DNA binding, fluorescence polarization, 1 h | shares compounds with HNF4A DNA FP | 210 tested, 99% active
Numbers without * were called inactive; x = no result given. Shown are actives, neighbours in structure and some others; about 1.5% of the full set was active somewhere. Unless noted, no rule for the calls is given here.

SMILES | EBNA-1 inhibitor | A1 inh | HNF4A DNA FP | ZTA counter | CSN inh | LANA-H2A inh | CSN5 deneddyl | MMP-2 counter | Thrombin counter | others
CC(=O)Nc1cc2c(cc1[N+](=O)[O-])-c1ccc(F)cc1C2 | x | x | 32* | x | 6 | x | x | x | x | HNF4a DNA conf=39*
Cc1cc(/C=C2/NC(=S)NC2=O)c(C)n1-c1cccnc1 | -7 | 0 | 49* | 8 | 23 | 1 | x | x | x | HNF4a DNA conf=98*
NS(=O)(=O)c1ccc(NS(=O)(=O)c2ccc(NC(=S)Nc3ccccc3)cc2)cc1 | -4 | 2 | -3 | -8 | 2 | 3 | x | x | x
CCSC1=N/C(=C\c2ccc(C(=O)O)cc2)C(=O)S1 | 10 | 0 | -2 | 23 | 6 | 2 | x | x | x
CN(CC(=O)Nc1cccc(Cl)c1)C1=NS(=O)(=O)c2ccccc21 | x | -1 | -1 | x | 3 | -3 | x | x | x
O=C(NN1C(=O)/C(=C/c2cccs2)SC1=S)c1ccccc1 | 5 | 1 | 1 | -8 | 3 | -4 | x | x | x
COC(=O)C1CSC(C(=O)OC)N1C(=O)Nc1c(C)cccc1C (stereo not drawn) | 12 | 0 | -3 | 12 | 0 | 2 | x | x | x
O=c1[nH]c(=S)[nH]c2c1C(c1ccc(F)cc1)OC(C1CCCCC1)C2 (stereo not drawn) | x | x | -1 | x | -1 | x | x | x | x
COc1cc(/C=C2\N=C3CCCCCN3C2=O)ccc1O | 0 | -1 | 47* | 0 | 57* | -12 | x | x | x | HNF4a DNA conf=76*
Cc1ccc(C(=O)N/N=C/c2ccc3c(c2)OCO3)o1 | 13 | -6 | -4 | 14 | 0 | -3 | x | x | x
CC1CC(C)CN(C(=O)COC(=O)c2nn(C)c(=O)c3ccccc23)C1 (stereo not drawn) | -1 | 0 | 2 | -1 | 0 | -1 | x | x | x
CC1=NN(c2nc(N)nc(/C(C#N)=C/c3ccc([N+](=O)[O-])o3)n2)C(C)(C)C1 | x | x | 96* | x | 42* | x | 96* | 1 | 12
Cc1cnc(C)c(Nc2nc(C(N)Cc3ccc(Cl)cc3)cs2)n1 (stereo not drawn) | x | x | 7 | x | 1 | x | x | x | x
CCOc1cc(/C=N/NC(=O)c2ccc(-c3csc(Nc4ccc(C)cc4)n3)cc2)ccc1OCC(=O)O | x | x | -15 | x | 49* | x | 45 | 30* | -5
CCOC(=O)c1sc2nc3c(SCCC(=O)O)cc(C(=O)c4cc(OC)ccc4O)cn3c(=O)c2c1C | x | x | -1 | x | 104* | x | 87* | 14 | 2
CCCN1CCc2c(sc(NC(=O)c3ccc(S(=O)(=O)N(C)c4ccccc4)cc3)c2C(=O)NC)C1 | -13 | 0 | 67* | -6 | 42* | 1 | 179* | -1 | 12
O=C(Nc1ccc2oc(-c3ccncc3)nc2c1)c1ccc2c(c1)OCO2 | 2 | 0 | 66* | 50* | 111* | -1 | x | x | x | ZTA inh confirm=76*;EBNA-1 counter=10;HNF4a DNA conf=169*
COc1ccc(NC(=O)CN(C)C(=O)CSc2nc3ccccc3s2)cc1 | 8 | 0 | 43* | 1 | 21 | -1 | x | x | x | HNF4a DNA conf=46*
CCOC(=O)SC1=N/C(=C\c2ccc(N(C)C)cc2)C(=O)S1 | -3 | 0 | 79* | -1 | 43* | 1 | 80* | -7 | 46*
Cc1cc(=O)oc2cc(OCC(=O)c3ccc4c(c3)NC(=O)CO4)ccc12 | 18 | 0 | 161* | 16 | 76* | -2 | x | x | x | HNF4a DNA conf=46*
O=C(CSc1ncccc1C(=O)O)c1ccc2ccccc2c1 | 12 | 0 | 3 | 13 | -1 | -3 | x | x | x
O=C(NCc1cccs1)c1ccc(CS(=O)Cc2ccc(Cl)cc2)o1 (stereo not drawn) | x | x | 2 | x | 3 | x | x | x | x
O[C@H]1CN(CC2CCCCC2)[C@@H](c2ccc(Cl)cc2)C[C@@H]1n1cc(-c2ccc(F)cc2)nn1 | x | x | -1 | x | 6 | x | x | x | x
O=C(Nc1nc2c(s1)CCCC2)c1cccc(S(=O)(=O)N2CCCc3ccccc32)c1 | -3 | 1 | 5 | 4 | -11 | 0 | x | x | x
CCOC(=O)C1=C(C)N=c2s/c(=C/c3ccc(OCC(=O)O)c(OC)c3)c(=O)n2C1c1ccc(Cl)cc1 (stereo not drawn) | 5 | 1 | 17 | 4 | 40* | -1 | 85* | 3 | 14
SMILES | EBNA-1 inhibitor | A1 inh | HNF4A DNA FP | ZTA counter | CSN inh | LANA-H2A inh | CSN5 deneddyl | MMP-2 counter | Thrombin counter | others
Cn1cnc([N+](=O)[O-])c1S(=O)(=O)Oc1ccccc1 | x | x | 3 | x | 3 | x | x | x | x
Cc1ccc(-c2nc(-c3cccnc3)sc2CC(=O)O)cc1 | -2 | -1 | 5 | 1 | -3 | -5 | x | x | x
CCOC(=O)C1CCCN(c2nc3ccccc3nc2C(C#N)C(=O)OCC)C1 (stereo not drawn) | -1 | 0 | 4 | -8 | 1 | 7 | x | x | x
CN(C)S(=O)(=O)N1C(=O)c2ccccc2C1=O | -4 | 2 | -3 | -21 | 4 | -5 | x | x | x
COc1ccccc1N1C(=O)S/C(=C\c2ccc(C)s2)C1=O | 7 | 1 | 43* | -2 | 27 | 2 | x | x | x | HNF4a DNA conf=76*
O=C(NCCCN1CCOCC1)c1onc(CSc2ccc(F)c(F)c2)c1C(=O)NCCCN1CCOCC1 | 5 | 1 | 2 | 13 | -2 | -5 | x | x | x
O=C(O)COc1ccc(/C=N/NC(=O)c2ccc(-c3csc(Nc4ccc(Cl)cc4)n3)cc2)cc1 | x | x | -91 | x | 93* | x | 98* | 16* | -7
O=C(N/N=C/c1c(O)n(-c2ccccc2Cl)c(=O)c2ccccc12)c1cccnc1 | x | x | 33 | x | 13 | x | x | x | x
O=C(Nc1nccs1)c1cc(-c2ccccn2)nc2c(Cl)cccc12 | 26 | 3 | 72* | -18 | 26 | -2 | x | x | x | HNF4a DNA conf=45*
O=C1/C(=C/c2ccc(O)cc2)SC(=S)N1Cc1cccnc1 | -11 | -1 | 51* | 77* | 7 | 1 | x | x | x | ZTA inh confirm=7;EBNA-1 counter=-2;HNF4a DNA conf=61*
NC(=O)CC(NC(=O)Cc1cccc2ccccc12)c1ccc(NC2CCCCC2)c([N+](=O)[O-])c1 (stereo not drawn) | -8 | 0 | 51* | 9 | 24 | -3 | x | x | x | HNF4a DNA conf=56*

Screening data: PubChem BioAssay, several laboratories
